Source: PubChem (NMMLSC)
Hits are enriched below; roughly 0.96% of the tested compounds scored in any of these assays.
RPL19A TOR yeast: RPL19A-GFP expression modulators in yeast, primary screen, cell-based, S. cerevisiae, multiplex flow cytometry, MLPCN. percent response vs DMSO, % at 10 µM. 330,000 tested, 0.3% active. S. cerevisiae RPL19A-GFP strain, 3 h; active compounds read low;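 active means percent response vs DMSO below 50%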;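 further: median channel GFP fluorescence of the barcoded RPL19A-GFP strain; ratio of sample median GFP to plate DMSO average so 100% = DMSO; lower means less RPL19A-GFP as with rapamycin TOR inhibition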
MEP2 TOR yeast: modulators of MEP2-GFP levels in yeast, primary screen, S. cerevisiae, multiplex flow cytometry, MLPCN library. S. cerevisiae MEP2-GFP strain, 3 h; 100% = DMSO control level. GFP response vs DMSO, % at 10 µM. 330,000 tested, 0.51% active;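 active means GFP response versus DMSO above a set limit, roughly screen mean plus 3 SD, cut at about 180% in these data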;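 further: median GFP fluorescence of the barcode-gated MEP2-GFP cells per well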
AGP1-GFP MLPCN: modulators of AGP1-GFP expression in yeast TOR pathway, primary screen, cell-based, multiplex flow cytometry, S. cerevisiae, MLPCN library; 320,000 tested, 0.02% active; 3 h; GFP as percent of DMSO wells; GFP response vs DMSO, % at 10 µM;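 active means GFP response relative to DMSO above a set limit, near screen average plus 3 SD, cut at about 150% in these data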;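 further: median GFP channel fluorescence of the gated AGP1 strain per well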
LAP4 TOR yeast: modulators of LAP4-GFP expression in yeast, primary screen, S. cerevisiae, multiplex flow cytometry, MLPCN library; 3 h; median GFP as percent of DMSO wells; GFP response vs DMSO, % at 10 µM; 320,000 tested, 0.34% active;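 active means GFP response vs DMSO above a set limit, about the screen mean plus 3 SD, cut at about 150% in these data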
CIT2-GFP yeast: modulators of CIT2-GFP expression in yeast, primary screen, S. cerevisiae, GFP fusion, multiplex flow cytometry, MLPCN library; 320,000 tested, 0.065% active; GFP response vs DMSO, % at 10 µM; S. cerevisiae CIT2-GFP strain, 3 h; 100 means same as DMSO wells;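 active means GFP response relative to DMSO above a set limit, near the screen mean plus 3 SD, cut at about 150% in these data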;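 further: ratio of well median GFP fluorescence to mean of DMSO wells on the plate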
T cell HTS: modulators of CD8 T cell-vesicle binding, primary screen, mouse 2C CD8+ T cells, flow cytometry | 2C CD8+ T cell-vesicle binding; active compounds read low | 330,000 tested, 0.068% active | response (vesicle binding), % at 7 µM;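 active means response, share of CD8 T cells binding vesicles, and their 90th percentile fluorescence all below set limits, cut at about 80% in these data, passing the limit was not always enough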;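 further: values below 100% mean blocked vesicle binding to the CD8+ T cells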
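Material: 2C TCR transgenic mouse naive CD8+ T cells, MACS-purified. Also added: QL9-charged Drosophila Ld/ICAM-1/B7-1 vesicles. Timing: binding 1.5 h at 37 °C. Measured by: high-throughput flow cytometry with anti-B7-1 and anti-CD8 staining. Read-out: percent CD8+ FL2 mean versus row control. Controls: Unloaded micro-vesicles (low), QL9 vesicles with 0.7% DMSO (high).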
LAP4-GFP pick2: LAP4-GFP expression modulators in yeast, confirmation, cell-based, second cherry pick, flow cytometry. 590 tested, 20% active. GFP response vs DMSO, % at 10 µM. shares compounds with LAP4 TOR yeast. S. cerevisiae LAP4-GFP strain, 3 h;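 active means GFP signal as percent of the solvent control above about 150%, meaning raised reporter expression, limit read from the data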;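 further: ratio of well median GFP fluorescence to plate DMSO mean so 100% = DMSO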
MEP2 cherry2: modulators of MEP2-GFP levels in yeast, confirmation, S. cerevisiae, flow cytometry GFP, second cherry picks; shares compounds with LAP4 TOR yeast; S. cerevisiae MEP2-GFP strain, 3 h; GFP response vs DMSO, % at 10 µM; 590 tested, 10% active; AID 2622, 2010;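 active means GFP signal above 150% of the solvent control wells, that is a rise of more than half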;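 further: median channel GFP fluorescence of all gated yeast cells per well; ratio of median GFP to plate DMSO average so 100% = DMSO level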
RPL19A GFP CP2: RPL19A-GFP modulators in TOR pathway yeast, confirmation, cell-based, S. cerevisiae, flow cytometry, second cherry pick | shares compounds with LAP4 TOR yeast | GFP response vs DMSO, % at 10 µM | S. cerevisiae RPL19A-GFP strain, 3 h; active compounds read low; 100% means same as DMSO wells | AID 2623, 2010 | 590 tested, 3% active;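 active means under 65% GFP response relative to DMSO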;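 further: median GFP channel fluorescence per well over the all cells gate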
CIT2 GFP CP2: modulators of CIT2-GFP expression in yeast, confirmation, flow cytometry, second cherry pick, single plex | AID 2624, 2010 | 590 tested, 8% active | GFP response vs DMSO, % at 10 µM | shares compounds with LAP4 TOR yeast | S. cerevisiae CIT2-GFP strain, 3 h; DMSO control wells read 100%;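 active means GFP response vs DMSO above about 150%, limit read from the data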;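 further: median green fluorescence per well over all gated yeast cells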
AGP1 GFP CP2: AGP1-GFP expression modulators, hit retest, confirmation, cell-based, flow cytometry, S. cerevisiae, cherry pick set 2 | shares compounds with LAP4 TOR yeast | S. cerevisiae AGP1-GFP strain, 3 h | percent response vs DMSO, % at 10 µM | 590 tested, under 10 active;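 active means over 150 percent of DMSO response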;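 further: median GFP channel fluorescence over all cells without mother daughter split; sample median GFP divided by mean DMSO control so 100% equals DMSO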
Yeast autofluor: compound autofluorescence in yeast s288c, dose response, artefact control for yeast TOR pathway GFP screen, s288c strain; shares compounds with LAP4 TOR yeast; 610 tested, under 10 active; S. cerevisiae s288c, 520 nm autofluorescence, flow cytometry, 3 h; active compounds read high; zero means same as solvent-only cells; fluorescence change (kMESF span) at 33 µM; AID 2757, 2010;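 active means fluorescence span over the dose series, or activity score, above about 33, limit read from the data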
Yeast autofl DR: autofluorescence of compounds in yeast s288c, dose response, artefact control for yeast TOR pathway GFP screen, primary hits, KU SAR, s288c parental. fluorescence change (span) at 33 µM. AID 488829, 2010. S. cerevisiae s288c parental, compound autofluorescence, flow cytometry, 3 h. shares compounds with LAP4 TOR yeast. 110 tested, under 10 active;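 active means fluorescence change span, or the activity score built from it, above 25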
TORC1 bypass gr: wild-type yeast growth inhibition sparing TORC1 bypass cells, mechanism study for yeast TOR pathway GFP screen, BY4741 wild type, TORC1 bypass strain; shares compounds with LAP4 TOR yeast; S. cerevisiae BY4741 spot growth rating, 48-72 h; active compounds read low; growth rating (0-3) at 30 µM; 120 tested, under 10 active; AID 504456, 2011;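 active means growth rating at most 1 for wild type yeast while the TORC1 bypass strain still grows fully, rated 3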
* marks the source's active call; other numbers are inactive results; i = inactive; · = no result shown; [ ] = remark or other dose.

SMILES	RPL19A TOR yeast	MEP2 TOR yeast	AGP1-GFP MLPCN	LAP4 TOR yeast	CIT2-GFP yeast	T cell HTS	LAP4-GFP pick2	MEP2 cherry2	RPL19A GFP CP2	CIT2 GFP CP2	AGP1 GFP CP2	others
NC(=O)NC(Cc1ccccc1)C(=O)NCCCSc1ccccc1 (configuration not stated)	91	89	92	99	94	449	·	·	·	·	·
COc1ccc(C(=O)NC(=S)NNC(=O)c2cnccn2)cc1OC	97	105	79	155*[may fluoresce green]	95	566	168*	155*	103	127	90	Yeast autofluor=0.51
O=[N+]([O-])c1cc(F)c2cccnc2c1O	93	114	115	185*	103	4	·	·	·	·	·	Yeast autofluor=0.72
COc1ccc([N+](=O)[O-])cc1NC(=S)Nc1ccccc1	94	96	107	99	100	214	·	·	·	·	·
CC1=NN(c2ccccc2)C(=O)/C1=C\c1c(C)[nH]n(-c2ccccc2)c1=O	96	99	97	92	98	400	103	103	100	103	99
COc1cccc(CNC(=O)c2ccc3c(c2)N(C)CCS3)c1OC	64	759*	154*	258*	161*	290	99	100	99	99	97
COc1ccc(C2(CNC(=O)C(=O)Nc3ccc(C)cc3)CCOCC2)cc1	99	101	94	98	97	173	·	·	·	·	·
COc1ccccc1NC(=O)OC(C)c1ccc(Cl)cc1 (configuration not stated)	93	93	93	101	99	499	·	·	·	·	·
O=C(Nc1ccc(F)cc1)c1nc[nH]c1C(=O)Nc1ccc([N+](=O)[O-])cc1	100	98	94	89	101	370	·	·	·	·	·
CCCn1cc(CN2CCC(n3nccc3NC(=O)CCOc3ccccc3)CC2)c(C)n1	100	114	99	90	101	140	·	·	·	·	·
CN(C(=O)c1cc(-c2ccccc2)on1)C1CCCCC1	100	100	93	95	88	257	·	·	·	·	·
COC(=O)[C@H](Cc1ccc(O)cc1)NC(=O)Cn1cnc2c(OCc3ccccc3)ncnc21	104	106	105	96	108	302	·	·	·	·	·
Cc1cc(C)cc(NC(=O)C2C3C=CC4(O3)C2C(=O)N(CCCN2CCCCC2)C4C(=O)NC2CCCCC2)c1 (configuration not stated)	89	93	69	84	86	327	·	·	·	·	·
O=C1C=C(Nc2ccc(Cl)cc2)C(=O)N1c1ccc(Cl)cc1	101	100	96	98	101	127	96	96	99	104	97	Yeast autofluor=0.2
Cc1[nH]c(-c2ccccn2)nc(=S)c1Cl	94	93	85	267*	86	295	·	·	·	·	·	Yeast autofluor=0.4
Cc1cc(C(=O)Nc2nc(-c3ccccn3)cs2)ccc1[N+](=O)[O-]	101	100	98	160*	98	737	·	·	·	·	·	Yeast autofluor=1.3;Yeast autofl DR=0.08;TORC1 bypass gr=3
COc1ccc(N2C(=O)CC(Sc3ncn[nH]3)C2=O)c(OC)c1 (configuration not stated)	96	88	97	124	103	36	·	·	·	·	·	Yeast autofluor=0.61
O=C(O)CN1C(=O)C2C3C=CC(C3)C2C1=O (configuration not stated)	101	100	95	101	101	458	·	·	·	·	·
Cc1ccc(-n2cnc(N)c2C(=O)c2cccc([N+](=O)[O-])c2)cc1	96	100	104	110	100	807	·	·	·	·	·
O=S(=O)(CCN(CCS(=O)(=O)C(F)(F)F)CC1CCCO1)C(F)(F)F (configuration not stated)	90	95	79	243*	102	262	·	·	·	·	·	Yeast autofluor=0.62;Yeast autofl DR=0.24;TORC1 bypass gr=3
Nc1nc(NCC2CCCO2)nc(Nc2cccc(F)c2)c1[N+](=O)[O-] (configuration not stated)	98	94	96	114	98	604	·	·	·	·	·	Yeast autofl DR=0.06;TORC1 bypass gr=3
O=C(CSC1=NS(=O)(=O)c2ccccc21)Nc1ccccc1	59	90	65	116	68	779	113	124	62*	115	72	Yeast autofluor=0.5
O=c1cc(CSc2ccc(Cl)cc2)nc(-c2ccccn2)[nH]1	83	87	74	211*	88	545	264*	169*	86	121	107	Yeast autofluor=-0.3;Yeast autofl DR=0.59;TORC1 bypass gr=0
Cc1ccc(S(=O)(=O)N2CCN(C(=O)c3c(C)nn(-c4ccccc4)c3Cl)CC2)cc1	99	103	104	106	101	272	·	·	·	·	·
